Bioassay records from PubChem BioAssay.
Shown are actives, neighbours in structure and some others; about 3.8% of the full set was active somewhere.
RGS4 block – inhibitors of human RGS4. B-score at 10 µM. HEK293 M3R/RGS4 inducible, Fluo-4 calcium flux; hits give high values; triggered by carbachol at its EC20. AID 463165. hit rate 0.45% among 310,000. P49798;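 active = B-score, a plate-corrected calcium signal, over three deviations above library mean, with baseline fluorescence within five deviations of library mean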;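 note: RGS4 expression induced by doxycycline in cells with stable M3 receptor; B-score is computed from the integrated fluorescence ratio over baseline after carbachol; higher B-score means a larger calcium signal and so more RGS4 inhibition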
Target sequence (P49798 whole entry, looked up): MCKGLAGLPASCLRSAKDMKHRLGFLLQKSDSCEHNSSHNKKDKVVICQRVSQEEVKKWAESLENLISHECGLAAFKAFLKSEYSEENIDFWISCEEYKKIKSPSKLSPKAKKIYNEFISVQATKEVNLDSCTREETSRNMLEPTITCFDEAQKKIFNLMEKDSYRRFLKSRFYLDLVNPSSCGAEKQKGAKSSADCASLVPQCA
MrgX1 allo act – allosterically activates human MrgX1 receptor signaling. Q96LB2. MrgX1-HEK293, Fluo-4 calcium flux, FDSS; hits give high values. B-score at 10 µM. hit rate 0.63% among 310,000;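 active = plate-corrected calcium response at least 3 library SD above typical, normal starting fluorescence, not activating the receptor alone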;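 note: compound read alongside a low EC10 to EC30 dose of BAM8-22 agonist; peak minus trough fluorescence over baseline measured at the second addition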
Target sequence (Q96LB2 whole entry, looked up): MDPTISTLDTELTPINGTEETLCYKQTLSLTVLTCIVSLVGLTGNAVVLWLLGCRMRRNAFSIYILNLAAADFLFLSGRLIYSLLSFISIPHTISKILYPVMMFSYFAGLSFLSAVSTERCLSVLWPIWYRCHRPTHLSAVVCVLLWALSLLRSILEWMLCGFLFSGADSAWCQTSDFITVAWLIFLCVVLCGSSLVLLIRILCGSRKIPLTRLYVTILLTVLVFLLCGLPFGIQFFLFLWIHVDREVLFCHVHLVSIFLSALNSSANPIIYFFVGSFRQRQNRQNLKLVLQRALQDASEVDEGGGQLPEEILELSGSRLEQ
MrgX1 antagonist – blocks BAM8-22 activation of human MrgX1 receptor; Q96LB2; MRGX1-HEK293 calcium flux, Fluo-4, BAM8-22 antagonism; hits give low values; B-score at 10 µM; hit rate 1.3% among 310,000;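 active = calcium-response B-score plate-corrected more than 3 library SD below zero, starting fluorescence within 5 deviations, no agonist response on first addition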;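 note: peak minus trough fluorescence over baseline after final BAM8-22 challenge near maximal dose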
MrgX1 agonist – activates human MrgX1 receptor signaling; Q96LB2; B-score at 10 µM; AID 588627; MrgX1-HEK293 cells, Fluo-4 calcium fluorescence, agonist mode; hits give high values; hit rate 0.44% among 310,000;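 active = calcium response B-score plate-corrected fluorescence ratio at least 3 library SD, with starting fluorescence B-score inside 5 SD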
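System – MrgX1-expressing HEK293 cells · Incubation – cells plated overnight, dye loaded 0.5 h 37 °C, 0.5 h room temperature · Technique – kinetic Fluo-4 NW fluorescence of intracellular calcium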
RGS4 act – RGS4 potentiation or activation | hit rate 0.92% among 310,000 | B-score at 10 µM | AID 463111 | HEK293 M3R/inducible RGS4, carbachol calcium flux Fluo4; hits give low values;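 active = B-score of the integrated calcium signal more than 4 SD below the library mean, with starting fluorescence not abnormally high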;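 note: negative B-score means reduced calcium response which marks RGS4 activation or potentiation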
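Test system: HEK293 cells with stable M3R and inducible RGS4; also added: carbachol at ECmax as muscarinic agonist stimulus; schedule: dye loading 30 min 37 °C, buffer rest 30 min RT; technique: kinetic calcium fluorescence imaging with Fluo4-AM dye, 2 µM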
Lipid droplet – modulators of hepatic lipid droplet formation; AML12 mouse hepatocytes, oleate lipid droplets, BODIPY imaging; inhibition, % at 6.5 µM; hit rate 0.4% among 240,000; AID 1656;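 active = lipid droplet intensity inhibited by at least 50%, with more than 500 cells counted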
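Material: mouse AML12 hepatocyte cell line, fixed after treatment; Timing: compound with oleate, overnight; Technique: high-content imaging of BODIPY-stained droplets and DAPI nuclei; Probe or stimulus: oleate, 100 µM final; Dosing: compound at 6.5 µM only.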
Of the large screens only hits and unclear results are named; the others gave an inactive call; ! = not active in a repeat.

Cc1coc2c(C)c3oc(=O)c(CCC(=O)NCCCN4CCOCC4)c(C)c3cc12	none (no result: Lipid droplet)
CN1CCc2c(sc(NC(=O)c3ccc(S(=O)(=O)N4CCCCCC4)cc3)c2C(N)=O)C1	MrgX1 agonist 32
Cc1nc2cc(F)ccc2n1C1CCN(S(=O)(=O)c2ccccc2)CC1	none
O=C(NC(=S)NNC(=O)c1ccccc1O)c1ccco1	MrgX1 agonist 30
COc1ccc2c(c1)C(=O)N(c1ccc(C)cc1)C(=O)C2	MrgX1 antagonist -4.8
Cc1c(C)c2ccc(OCC(=O)N3CCN(C(=O)C4COc5ccccc5O4)CC3)cc2oc1=O (configuration not stated)	RGS4 act -7.2
CN(C)CC/C=C1\c2cc(F)ccc2CSc2ccccc21	RGS4 act -8.8
CN(CCCNC(=O)CSc1cc(=O)n(C)c2cc(Cl)ccc12)Cc1ccccc1	none
O=C(CCNS(=O)(=O)c1ccccc1)N1CCN(C(c2ccccc2)c2ccccc2)CC1	none
CCCCCCCCCCCCCCCCn1cc[n+](C)c1	MrgX1 antagonist -7.33!, RGS4 act -9.54!
O=[N+]([O-])c1ccc(-n2nncc2-c2ccc(Cl)cc2)cc1	MrgX1 antagonist -4.9
Cc1cc(OC(C)C(=O)NCc2ccccn2)c2c(C)c(C)c(=O)oc2c1 (configuration not stated)	none
Cn1c(=S)[nH]c2sc3c(c2c1=O)CCC(C(C)(C)C)C3 (configuration not stated)	none (no result: Lipid droplet)
Cc1cc(C)c(C(=O)COC(=O)C2CCN(c3ccc(C(F)(F)F)cn3)CC2)cc1C	none (no result: Lipid droplet)
COc1ccc(C(=O)c2sc(Nc3ccccc3)nc2N)cc1OC	none
COC(=O)c1ccc(C2c3[nH]c4ccccc4c3C[C@H]3C(=O)N(C)CC(=O)N23)cc1 (some centres not stated)	none
Cc1ccc(S(=O)(=O)NCCc2ccncc2)cc1[N+](=O)[O-]	none
Cc1ccc(/C=C2\SC(N3CCN(C(c4ccccc4)c4ccccc4)CC3)=NC2=O)o1	RGS4 act -9.4
Cc1ccc(Sc2c([N+](=O)[O-])ncn2C)cc1	none (no result: Lipid droplet)
COc1ccc(C(C(=O)NCCC(C)C)N(CCO)C(=O)c2snc(C(N)=O)c2N)cc1 (configuration not stated)	none
CC1CCCN(c2ccc(C(=O)NCc3ccco3)cc2[N+](=O)[O-])C1 (configuration not stated)	MrgX1 antagonist -6.4
Cc1c(C(=O)/C=C/c2cccs2)oc2ccc(F)cc12	MrgX1 antagonist -6
CCC/C(=N/Nc1ccc(Cl)cc1)c1cnnc(-c2ccccc2)n1	none (no result: Lipid droplet)
O=C(O)C1CCN(c2nc(-c3ccccc3)nc3c2oc2ccccc23)CC1	none (no result: Lipid droplet)
CSc1ccc(CCNC(=O)c2ccc(CS(=O)Cc3ccccc3Cl)o2)cc1 (configuration not stated)	MrgX1 antagonist -6
Cc1c(C=O)c2ccccn2c1C(=O)c1ccc(Cl)c([N+](=O)[O-])c1	MrgX1 antagonist -4.61
CC(C)C(C)NC(=O)CN1C(=O)NC2(CCc3ccccc32)C1=O (configuration not stated)	none
O=C(NC(=S)NNC(=O)c1cc2ccccc2cc1O)c1ccco1	none
CCCOc1ccc(N)cc1N	MrgX1 antagonist -6.7 (no result: Lipid droplet)
C#CCOCCOCCOCCNc1nc(N2CCN(C(=O)CCCCCCCCCCNC(=O)[C@H](CCCCN)n3cc(C[C@@H](C)CC)nn3)CC2)nc(N2CCN(C(=O)CCCCCCCCCCNC(=O)[C@H](CCCCN)n3cc(C[C@@H](C)CC)nn3)CC2)n1	MrgX1 agonist 89 (no result: RGS4 block, RGS4 act, Lipid droplet)
Cc1c(Cl)c([N+](=O)[O-])nn1CCCC(=O)N1CCN(c2ccccc2)CC1	MrgX1 antagonist -5.28 (no result: Lipid droplet)
CN(C)CCCN(C(=O)CCS(=O)(=O)c1ccccc1)c1nc2cc3c(cc2s1)OCO3	RGS4 act -8.2
COCCn1c(C)cc(C(=O)CSc2nc(C)c(C)c(C)n2)c1C	none
COc1ccccc1/C=C(\C#N)C(=O)c1cccn1C	MrgX1 agonist 32 (no result: Lipid droplet)
CC1CCN(C(=O)CC#N)CC1	none
Cc1c(C(=O)N(C)Cc2cccc(F)c2)oc2c(Cl)cccc12	none
CCC(=NCc1ccc(Cl)c(Cl)c1)c1nc(-c2ccco2)oc1O	RGS4 act -7.1 (no result: Lipid droplet)
Cc1ccccc1C(=O)NC1CCN(Cc2nnnn2C(C)(C)C)CC1	none
O=C(NCc1ccccn1)c1cccc(S(=O)(=O)NCc2ccccc2)c1	none (no result: Lipid droplet)
CCOC(=O)c1c(C)[nH]c(C(=O)/C(C#N)=C/c2ccc(OCC)cc2)c1C	RGS4 act -7.58
CSc1ccc(C(=O)N2CCC(CCC(=O)NC3CC3)CC2)cc1	none
CCOc1ccc(C(=O)CSCC(=O)O)cc1	none
CN(C)CCn1c2c(c(SCC(=O)Nc3cccc4ccccc34)nc1=O)CCC2	none (no result: Lipid droplet)
CCOc1ccc(CCNC(=O)c2ccc(CS(=O)Cc3cccc(Cl)c3)o2)cc1 (configuration not stated)	RGS4 act -9.4
O=C(COc1ccccc1C(=O)c1cnn(-c2ccccc2)c1)Nc1ccc2ccccc2c1	none
Cc1ccc(/C(=N\O)c2oc3c(C)c4oc(=O)cc(C)c4cc3c2C)cc1	MrgX1 allo act 10.2, RGS4 act -8.08
O=C(O)c1nn(CCOc2c(Cl)cccc2Cl)c(=O)c2ccccc12	none
O=C(Nc1cnn(C23CC4CC(CC(C4)C2)C3)c1)c1cnn2c(C(F)(F)F)cc(-c3ccco3)nc12	RGS4 act -8.53
Cc1c(OC(C)C(=O)NCCCN2CCOCC2)ccc2c3c(c(=O)oc12)CCC3 (configuration not stated)	none
Cc1ccc2c(c1)cc(CN(Cc1cccnc1)C(=O)NCc1ccccc1)c1nnnn12	none
Cc1cc(C=C2C(=O)c3ccccc3C2=O)c(C)n1-c1ccc(C(=O)O)cc1	none
COc1ccc(-c2nc(NC(=O)c3ccc(OCC(=O)N4CCOCC4)c(OC)c3)sc2C)cc1	Lipid droplet 96
Cc1ccc2sc(N(CCCN(C)C)C(=O)c3ccc(S(=O)(=O)N(C)C4CCCCC4)cc3)nc2c1C	none (no result: Lipid droplet)
Cc1ccc2nc(/C(C#N)=C/c3ccc(O)c(O)c3)[nH]c2c1	MrgX1 agonist 35
Cc1ccc(C(=O)/C=C/c2ccccc2)o1	MrgX1 agonist 27.6
CC(C)C(OC(=O)c1nsc(Cl)c1Cl)C(=O)NCC1CCCO1 (configuration not stated)	none
COc1ccc(OC)c(C(C)NC(=O)c2ccc(Br)cc2)c1 (configuration not stated)	none
CC(C)Oc1ccc(-c2nn(-c3ccccc3)cc2/C=c2\sc3ncnn3c2=O)cc1	MrgX1 agonist 47 (no result: RGS4 block, RGS4 act)
CCOc1cc(/C=N/NC(=O)Cn2nc([N+](=O)[O-])cc2C)ccc1OCc1ccc(F)cc1	MrgX1 antagonist -4.9 (no result: Lipid droplet)
O=C(COC(=O)C1CCN(c2ccc(C(F)(F)F)cn2)CC1)c1ccc(F)cc1	none (no result: Lipid droplet)
COc1ccc(C(=O)Nn2c(SCc3ccc([N+](=O)[O-])cc3)nc3ccccc3c2=O)cc1	none (no result: Lipid droplet)
